Laboratory results reported in ChEMBL document CHEMBL1671787, “2-Aminothiazoles as therapeutic leads for prion diseases” (J Med Chem, 2011).

Tests used:
[1] = Antiprion activity against PrPsc infected in dividing mouse ScN2a-cl3 cells assessed as reduction in prion load after 5 days by ELISA; assay type: cell-based; conditions: N2a-cl3, 120 h
Summary of the method: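 ScN2a (RML-infected N2a) cells seeded at 40,000 cells/well in MEM with 10% FBS, GlutaMax, 500 µg/mL geneticin. Compounds added 4 h after seeding, 0.5% final DMSO. Incubated 5 days at 37 °C, 5% CO2. Lysates captured on D18-coated ELISA plates overnight at 4 °C, then HRP-D13 antibody 1 h. EC50 is the mean of three determinations.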

Liver microsomes = test: Metabolic stability in rat liver microsomes assessed as half life by LC-MS/MS analysis; assay type: ADME, Microsome
Summary of the method: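 Compound at 1 µM final (0.6% acetonitrile, 0.01% DMSO) in PBS pH 7.4. Incubated with rat hepatic microsomes (~0.3 mg/mL), 1 mM NADPH and 4 mM UDPGA or PBS at 37 °C. Samples taken at 0, 1, 10, 30 and 60 min and quenched in acetonitrile with carbamazepine internal standard. Remaining parent measured by LCMS; duplicate incubations. Midazolam and 4-nitrophenol served as controls.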

MDCK [2] = test: Permeability across apical to basolateral side MDR1-expressing MDCK cells; assay type: ADME, cell-based, Canis lupus familiaris; conditions: dog
Summary of the method: (§1)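 MDR1-MDCK monolayers grown 5–10 days on 1 µm filters. Compound at 10 µM in HBSS pH 7.4 with 25 mM HEPES and 0.05% PS80, added to the apical or basolateral donor chamber. Receiver samples taken every 20 min and quantified by HPLC/UV/MS. Permeability coefficients calculated per interval and averaged; run in duplicate.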

MDCK [3] = test: Permeability across basolateral to apical side MDR1-expressing MDCK cells; assay type: ADME, cell-based, Canis lupus familiaris; conditions: dog; summary of the method: as §1
Brain [4] = test: Drug uptake in FVB mouse brain at 40 to 210 mg/kg/day, po administered as part of liquid diet for 3 days; assay type: ADME, organism-based; design: route oral; conditions: in vivo, 72 h
Summary of the method: (§2)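 Wild-type FVB mice (~25 g), three per dose group sharing a cage. Compound was dissolved in PEG400 and diluted into a liquid diet of homogenized rodent feed, cocoa and water. Diet given ad libitum for 3 days; daily dose estimated from ~20 mL/day intake. Doses were 0, 40, 80, 130 or 210 mg/kg/day. After CO2 euthanasia, brain was homogenized with four-fold water and measured by LC-MS.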

Brain [5] = test: Drug uptake in FVB mouse brain at 130 mg/kg/day, po administered as part of liquid diet for 3 days; assay type: ADME, organism-based; design: route oral; conditions: in vivo, 72 h; summary of the method: as §2
Nucleic Acid = test: Ratio of drug level in FVB mouse to EC50 for PrPsc
Summary of the method: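 Brain (and plasma) levels in wild-type FVB mice given 0, 40, 80, 130 or 210 mg/kg/day for 3 days in liquid rodent diet (PEG400 stock diluted with feed, cocoa, water), 3 mice per dose. At an arbitrary point after feeding (pseudo steady-state), brain homogenised and assayed by LC-MS. Levels set against the mean EC50 from 3 determinations in ScN2a-cl3 cells (5-day PrPSc ELISA).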

Compound	EC50 [1]	other results
COc1ccc(-c2csc(Nc3ccc(C)cn3)n2)cc1	3030 nM	
COc1ccc(-c2csc(Nc3ncccn3)n2)cc1OC	3930 nM	
Cc1ccc(Nc2nc(-c3ccccn3)cs2)nc1	860 nM	
COc1ccnc(Nc2nc(-c3cc(-c4ccccc4)no3)cs2)c1	250 nM	
c1ccc2cc(Nc3nc(-c4ccncc4)cs3)ncc2c1	310 nM	
Cc1ccc(Nc2nc3c(s2)Cc2ccccc2-3)nc1	2440 nM	
FC(F)(F)c1csc(Nc2cc3ccccc3cn2)n1	8660 nM	
COc1ccc(-c2csc(N(C(C)=O)c3cc4ccccc4cn3)n2)cc1OC	81 nM	
c1ccc(-c2cc(-c3csc(Nc4ccccn4)n3)on2)cc1	600 nM	
COc1ccc(-c2csc(C(=O)Nc3cc4ccccc4cn3)n2)cc1OC	> 10000 nM	
COc1cc2c(cc1OC)-c1nc(Nc3ccc(C)cn3)sc1C2	5590 nM	
COc1ccc(-c2csc(Nc3ccc4ccccc4c3)n2)cc1OC	390 nM	
CNc1nc(-c2ccc(OC)c(OC)c2)cs1	> 32000 nM	
COc1ccc(-c2csc(Nc3cccc4ccccc34)n2)cc1OC	> 32000 nM	
Cc1ccc(Nc2nc(-c3ccncc3)cs2)nc1	1570 nM	t1/2 (Liver microsomes): 20 min; permeability (MDCK [2]): 32.6 ×10⁻⁶ cm/s; permeability (MDCK [3]): 42.3 ×10⁻⁶ cm/s
COc1ccc(-c2csc(Nc3ccc(C)cn3)n2)cc1OC	790 nM	
COc1ccccc1-c1csc(Nc2ccc(C)cn2)n1	> 29000 nM	
Cc1ccnc(Nc2nc(-c3cc(-c4ccccc4)no3)cs2)c1	1270 nM	
COc1ccc(-c2csc(Nc3cnccn3)n2)cc1OC	15600 nM	
Cc1csc(Nc2cc3ccccc3cn2)n1	> 32000 nM	
COc1ccc(-c2csc(Nc3cc4ccccc4cn3)n2)cc1	340 nM	
c1ccc(-c2csc(Nc3cc4ccccc4cn3)n2)cc1	3080 nM	

Compound	EC50 [1]	other results
COc1ccc(-c2csc(Nc3ccc4ccccc4n3)n2)cc1OC	430 nM	t1/2 (Liver microsomes): 69 min; permeability (MDCK [2]): 9.2 ×10⁻⁶ cm/s; permeability (MDCK [3]): 8.9 ×10⁻⁶ cm/s
COc1ccc(Nc2nc(-c3ccc(OC)c(OC)c3)cs2)nc1		t1/2 (Liver microsomes): 45 min
COc1ccc(-c2csc(Nc3cccc(C)n3)n2)cc1OC	3010 nM	
Cc1ccc(Nc2nc(-c3ccccc3)cs2)nc1	7880 nM	t1/2 (Liver microsomes): 10 min
Cc1ccc(Nc2nc(-c3ccc(-c4ccccn4)s3)cs2)nc1	1230 nM	
Cc1cccc(Nc2nc(-c3cc(-c4ccccc4)no3)cs2)n1	820 nM	
COc1ccc(-c2csc(NC(=O)c3cc4ccccc4cn3)n2)cc1OC	8180 nM	
COc1ccc(-c2csc(N(C)c3cc4ccccc4cn3)n2)cc1OC	140 nM	
c1ccc(-c2cc(-c3csc(Nc4cc5ccccc5cn4)n3)on2)cc1	800 nM	
COc1ccc(-c2csc(Nc3ccc(C(F)(F)F)cn3)n2)cc1OC	2530 nM	t1/2 (Liver microsomes): 150 min; permeability (MDCK [2]): 9.4 ×10⁻⁶ cm/s; permeability (MDCK [3]): 8.7 ×10⁻⁶ cm/s
COc1ccc(-c2csc(Nc3cc4ccccc4cn3)n2)cc1OC		t1/2 (Liver microsomes): 83 min
COc1ccc(-c2csc(Nc3ncccc3C)n2)cc1OC	7290 nM	
c1ccc(-c2ccc(-c3csc(Nc4cc5ccccc5cn4)n3)s2)nc1	2010 nM	
COc1ccc(Nc2nc(-c3cc(-c4ccccc4)no3)cs2)nc1	230 nM	
Cc1ccc(Nc2nc(-c3cc(-c4ccccc4)no3)cs2)nc1	940 nM	Drug uptake (Brain [4]): Active; Drug uptake (Brain [5]): Active; t1/2 (Liver microsomes): 151 min; permeability (MDCK [2]): 6.8 ×10⁻⁶ cm/s; permeability (MDCK [3]): 8.3 ×10⁻⁶ cm/s; Ratio (Nucleic Acid): 25
FC(F)(F)Oc1ccc(-c2csc(Nc3cc4ccccc4cn3)n2)cc1	> 32000 nM	
c1ccc(-c2cc(-c3csc(Nc4ccncc4)n3)on2)cc1	4420 nM	
Cc1ccc(Nc2nc(-c3c(-c4ccccc4)noc3C)cs2)nc1	> 26000 nM	t1/2 (Liver microsomes): 19 min; permeability (MDCK [2]): 11.2 ×10⁻⁶ cm/s; permeability (MDCK [3]): 8.6 ×10⁻⁶ cm/s
COc1ccc(NC(=O)c2csc(Nc3ccc(C)cn3)n2)cc1OC	2440 nM	
COc1ccc(-c2csc(Nc3cc(C)ccn3)n2)cc1OC	1000 nM	
Cc1ccc(Nc2nc(C)cs2)nc1	> 32000 nM	
